Active and inactive are the calls of the source. No cut-off for these calls is given here.
Legend:
Mus musculus [1] = assay: Anticonvulsant activity in mice, (induced by subcutaneous administration of Metrazol.) after 0.25 hr of administration, for Phase-II screening; type: functional; conditions: sc
Procedure, shortened: (§1)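 Phase II quantitative evaluation in mice by the NINCDS program. Dosing was ip as suspensions in 0.5% methylcellulose or 30% polyethylene glycol 400. ED50 (MES or subcutaneous Metrazol) or TD50 (rotorod) in mg/kg was derived with 95% confidence intervals, measured at the stated time after administration.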

Mus musculus [2] = assay: Anticonvulsant activity in mice(induced by maximal electroshock )after 0.25 hr of administration, for Phase-II screening; type: functional; procedure, shortened: as §1
Mus musculus [3] = assay: Anticonvulsant activity in mice, induced by maximal electroshock for Phase-I screening; Active at 100 mg/kg; type: functional, organism-based; parameters: dose 100 mg/kg
Procedure, shortened: (§2)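 Phase I qualitative screen run by the NINCDS Anticonvulsant Drug Development Program. Mice (1-4 per group) received 30, 100 or 300 mg/kg ip as suspensions in 30% polyethylene glycol 400 unless otherwise noted. Testing was 30 min after dosing in the MES, subcutaneous Metrazol or rotorod toxicity model.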

Mus musculus [4] = assay: Rotarod toxicity test in Phase-I screening was determined; Active at 300 mg/kg; type: organism-based; parameters: dose 300 mg/kg; conditions: in vivo; procedure, shortened: as §2
[5] = Rotarod toxicity test for the compound in Phase-II screening was determined; type: organism-based; conditions: mouse, in vivo
Mus musculus [6] = assay: Anticonvulsant activity in mice, induced by subcutaneous administration of Metrazol for Phase-I screening; Active at 300 mg/kg; type: functional, organism-based; parameters: dose 300 mg/kg; procedure, shortened: as §2
[7] = molecular target: Sodium channel alpha subunits; brain (Types I, II, III) (Rattus norvegicus, UniProt P04775+P04774+P08104); assay: In vitro inhibition of [3H]-BTX-B binding to sodium channels in rat brain synapto-neurosomes; type: tissue-based
Procedure, shortened: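 Rat cerebral cortex synaptoneurosomes were prepared by glass-glass homogenization in choline chloride/HEPES/glucose/MgSO4/KCl buffer, then spun at 1000g for 15 min at 4 °C. Incubation was 40 min at 25 °C with 10 nM [3H]BTX-B, 50 µg/mL scorpion venom, about 980 µg protein and varying compound concentrations (final MeOH <1%). Bound label was collected by filtration and scintillation counting. Nonspecific binding was taken with 250 µM veratridine. IC50 is the concentration giving 50% inhibition of specific binding.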

Mus musculus [8] = assay: Anticonvulsant activity in mice, (induced by subcutaneous administration of Metrazol.) after 0.5 hr of administration, for Phase-II screening; type: functional; conditions: sc; procedure, shortened: as §1
Mus musculus [9] = assay: Anticonvulsant activity in mice(induced by maximal electroshock )after 0.5 hr of administration, for Phase-II screening; type: functional; procedure, shortened: as §1
Mus musculus [10] = assay: Anticonvulsant activity in mice, induced by maximal electroshock for Phase-I screening; Active at 300 mg/kg; type: functional, organism-based; parameters: dose 300 mg/kg; procedure, shortened: as §2
Mus musculus [11] = assay: Rotarod toxicity test in Phase-I screening was determined; Active at 30 mg/kg; type: organism-based; parameters: dose 30 mg/kg; conditions: in vivo; procedure, shortened: as §2
Mus musculus [12] = assay: Anticonvulsant activity in mice, induced by subcutaneous administration of Metrazol for Phase-I screening; Active at 30 mg/kg; type: functional, organism-based; parameters: dose 30 mg/kg; procedure, shortened: as §2
Mus musculus [13] = assay: Anticonvulsant activity in mice, (induced by subcutaneous administration of Metrazol) after 0.25 hr of administration, for Phase-II screening; type: functional; conditions: sc; procedure, shortened: as §1
Mus musculus [14] = assay: Anticonvulsant activity in mice, induced by maximal electroshock for Phase-I screening; active at 100 mg/kg; type: functional, organism-based; parameters: dose 100 mg/kg; procedure, shortened: as §2
Mus musculus [15] = assay: Rotarod toxicity test in Phase-I screening was determined; active at 100 mg/kg; type: organism-based; parameters: dose 100 mg/kg; conditions: in vivo; procedure, shortened: as §2
Mus musculus [16] = assay: Anticonvulsant activity in mice, induced by subcutaneous administration of Metrazol for Phase-I screening; active at 100 mg/kg; type: functional, organism-based; parameters: dose 100 mg/kg; procedure, shortened: as §2
Mus musculus [17] = assay: Anticonvulsant activity in mice(induced by maximal electroshock) after 0.25 hr of administration, for Phase-II screening; type: functional; procedure, shortened: as §1
Mus musculus [18] = assay: Anticonvulsant activity in mice (induced by maximal electroshock )after 0.5 hr of administration, for Phase-II screening; type: functional; procedure, shortened: as §1
Mus musculus [19] = assay: Anticonvulsant activity in mice, (induced by subcutaneous administration of Metrazol.) after 1 hr (tested for rotarod test only) of administration, for Phase-II screening; type: functional; conditions: sc
Mus musculus [20] = assay: Anticonvulsant activity in mice(induced by maximal electroshock )after 1 hr (tested for rotarod test only) of administration, for Phase-II screening; type: functional
Mus musculus [21] = assay: Anticonvulsant activity in mice, (induced by subcutaneous administration of Metrazol.) after 2 hr of administration, for Phase-II screening; Inactive; type: functional, organism-based; procedure, shortened: as §1
Mus musculus [22] = assay: Anticonvulsant activity in mice(induced by maximal electroshock )after 2 hr of administration, for Phase-II screening; type: functional; procedure, shortened: as §1
Mus musculus [23] = assay: Rotarod toxicity test in Phase-I screening was determined; Inactive up to 300 mg/kg; type: organism-based; parameters: dose 300 mg/kg; conditions: in vivo; procedure, shortened: as §2
Mus musculus [24] = assay: Anticonvulsant activity in mice, induced by maximal electroshock for Phase-I screening; Inactive up to 300 mg/kg; type: functional, organism-based; parameters: dose 300 mg/kg
Procedure, shortened: (§3)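 NINCDS Anticonvulsant Drug Development Program qualitative phase I screen in mice (1-4 per dose) at 30, 100 and 300 mg/kg, given ip as suspensions in 30% PEG 400 (some in 0.5% methylcellulose). Challenge 30 min post-dose with maximal electroshock or subcutaneous Metrazol.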

Mus musculus [25] = assay: Anticonvulsant activity in mice, induced by subcutaneous administration of Metrazol for Phase-I screening; Inactive up to 300 mg/kg; type: functional, organism-based; parameters: dose 300 mg/kg; procedure, shortened: as §3
Mus musculus [26] = assay: Anticonvulsant activity in mice, (induced by subcutaneous administration of Metrazol.) after 0.25 hr of administration, for Phase-II screening; Inactive; type: functional, organism-based; procedure, shortened: as §1
Mus musculus [27] = assay: Anticonvulsant activity in mice, induced by subcutaneous administration of Metrazol for Phase-I screening; Active at 100 mg/kg; type: functional, organism-based; parameters: dose 100 mg/kg; procedure, shortened: as §2

| IC50 [7] | Compound | MES (Mus musculus [3]) | TD50 [5] | scMet (Mus musculus [6]) | ED50 (Mus musculus [8]) | also measured |
| --- | --- | --- | --- | --- | --- | --- |
| > 800 µM | O=C1NCCCCCC1(O)c1ccccc1 (stereo not given) | Active | 199 mg/kg | Active | – | ED50 (Mus musculus [1]): 108 mg/kg; ED50 (Mus musculus [2]): 80 mg/kg; Rotorod (Mus musculus [4]): Active |
| > 800 µM | COC1(c2ccccc2)CCCNC1=O (stereo not given) | Active | 239 mg/kg | Active | 50 mg/kg | ED50 (Mus musculus [9]): 120 mg/kg; Rotorod (Mus musculus [4]): Active |
| 500 µM | CCC1(c2ccccc2)OC(=O)N(C)C1=O (stereo not given) | – | 504 mg/kg | – | 45 mg/kg | ED50 (Mus musculus [9]): 124 mg/kg; MES (Mus musculus [10]): Active; Rotorod (Mus musculus [11]): Active; scMet (Mus musculus [12]): Active |
| 160 µM | O=C1O[C@]2(c3ccccc3)CCCCCN1C2=O | – | 147 mg/kg | – | – | ED50 (Mus musculus [13]): 45 mg/kg; MES (Mus musculus [14]): Active; Rotorod (Mus musculus [15]): Active; scMet (Mus musculus [16]): Active; ED50 (Mus musculus [17]): 66 mg/kg |
| > 800 µM | CCC1(c2ccccc2)OC(=O)NC1=O (stereo not given) | – | 164 mg/kg | – | 39 mg/kg | ED50 (Mus musculus [18]): 86 mg/kg; MES (Mus musculus [10]): Active; Rotorod (Mus musculus [11]): Active; scMet (Mus musculus [12]): Active |
| > 1000 µM | CN1C(=O)OC(C)(C)C1=O [TRIMETHADIONE] | – | 819 mg/kg | – | – | ED50 (Mus musculus [19]): 300 mg/kg; ED50 (Mus musculus [20]): 627 mg/kg |
| 590 µM | CCOC(=O)N1CCCC(OC)(c2ccccc2)C1=O (stereo not given) | – | > 300 mg/kg | Active | 124 mg/kg | ED50 (Mus musculus [9]): 225 mg/kg; MES (Mus musculus [10]): Active; Rotorod (Mus musculus [23]): Not Active |
| 380 µM | O=C1O[C@@]2(c3ccccc3)CCCCN1C2=O | – | – | Active | – | MES (Mus musculus [24]): inactive; Rotorod (Mus musculus [23]): Not Active |
| > 800 µM | O=C1NCCCCC1(O)c1ccccc1 (stereo not given) | Active | 210 mg/kg | Active | – | ED50 (Mus musculus [1]): 74 mg/kg; ED50 (Mus musculus [2]): 63 mg/kg; Rotorod (Mus musculus [4]): Active |
| > 800 µM | CN1CCCC(O)(c2ccccc2)C1=O (stereo not given) | Active | ~350 mg/kg | Active | 128 mg/kg | ED50 (Mus musculus [9]): 84 mg/kg; Rotorod (Mus musculus [23]): Not Active |
| 640 µM | CCOC(=O)N1CCCCC(O)(c2ccccc2)C1=O (stereo not given) | Active | 216 mg/kg | – | – | ED50 (Mus musculus [2]): 84 mg/kg; Rotorod (Mus musculus [4]): Active; scMet (Mus musculus [27]): Active |

| Compound | IC50 [7] | MES (Mus musculus [3]) | TD50 [5] | scMet (Mus musculus [6]) | ED50 (Mus musculus [8]) | also measured |
| --- | --- | --- | --- | --- | --- | --- |
| O=C1NC(=O)C(c2ccccc2)(c2ccccc2)N1 [PHENYTOIN] | 40 µM | – | – | – | – | ED50 (Mus musculus [21]): inactive; ED50 (Mus musculus [22]): 10 mg/kg |
| O=C1NCCCC1(O)c1ccccc1 (stereo not given) | > 800 µM | – | – | – | – | MES (Mus musculus [24]): inactive; Rotorod (Mus musculus [23]): Not Active; scMet (Mus musculus [25]): inactive |
| NC(=O)N1c2ccccc2C=Cc2ccccc21 [CARBAMAZEPINE] | 131 µM | – | – | – | – | ED50 (Mus musculus [26]): inactive; ED50 (Mus musculus [2]): 9 mg/kg |

From ChEMBL document CHEMBL1124013, “Anticonvulsant activities of phenyl-substituted bicyclic 2,4-oxazolidinediones and monocyclic models. Comparison with binding to the neuronal voltage-dependent sodium channel” (J Med Chem, 1988)
